Experimental data published in ChEMBL document CHEMBL2177098, “Synthesis and evaluation of novel ¹⁸F labeled 2-pyridinylbenzoxazole and 2-pyridinylbenzothiazole derivatives as ligands for positron emission tomography (PET) imaging of β-amyloid plaques” (J Med Chem, 2012).

Tests used:
Stomach [1] = assay: Drug uptake in ICR mouse stomach assessed per organ at 370 kBq/100 ul, iv at 30 mins by gamma-counting analysis; type: ADME, organism-based; details: in vivo, 0.5 h
Procedure, shortened: (§1)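 Male ICR mice (5 weeks, about 20 g) got 18F tracer in saline (370 KBq per 100 μL) via tail vein; n = 5 per time point, killed at 2, 10, 30, 60 min. Organs removed and γ-counted against diluted injectate; expressed as % injected dose per organ.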

Intestine [2] = assay: Drug uptake in ICR mouse intestine assessed per organ at 370 kBq/100 ul, iv at 60 mins by gamma-counting analysis; type: ADME, organism-based; details: in vivo, 1 h; procedure, shortened: as §1
Liver [3] = assay: Drug uptake in ICR mouse liver at 370 kBq/100 ul, iv at 2 mins by gamma-counting analysis; type: ADME, organism-based; details: in vivo
Procedure, shortened: (§2)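 Male ICR mice (5 weeks, about 20 g) got 18F tracer in saline (370 KBq per 100 μL) via tail vein; n = 5 per time point, killed at 2, 10, 30, 60 min. Organs weighed and γ-counted; percent dose per gram wet tissue from comparison with diluted injectate aliquots.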

[4] = n-Octanol-PBS buffer partition coefficient, log D of the compound at 1.5 MBq after 3 mins at pH 7.4; type: physicochemical
Procedure, shortened: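 The tracer was partitioned between n-octanol and PBS by vortexing for 3 min at room temperature, then centrifuged for 5 min at 3000 rpm. Samples of the octanol (50 μL) and aqueous (500 μL) layers were counted. log D is the log of the octanol/PBS counts-per-gram ratio. The octanol layer was repartitioned until values were consistent. Measured in triplicate and repeated three times.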

Brain [5] = assay: Drug uptake in healthy human brain at 370 KBq/100 ul after 1 hr by autoradiographic analysis; type: ADME, tissue-based; details: in vitro
Brain [6] = assay: Drug uptake in ICR mouse brain at 370 kBq/100 ul, iv at 2 mins by gamma-counting analysis; type: ADME, organism-based; details: in vivo; procedure, shortened: as §2
Heart [7] = assay: Drug uptake in ICR mouse heart at 370 kBq/100 ul, iv at 10 mins by gamma-counting analysis; type: ADME, organism-based; details: in vivo; procedure, shortened: as §2
Lung [8] = assay: Drug uptake in ICR mouse lung at 370 kBq/100 ul, iv at 10 mins by gamma-counting analysis; type: ADME, organism-based; details: in vivo; procedure, shortened: as §2
Spleen [9] = assay: Drug uptake in ICR mouse spleen at 370 kBq/100 ul, iv at 10 mins by gamma-counting analysis; type: ADME, organism-based; details: in vivo; procedure, shortened: as §2
Brain [10] = assay: Drug uptake in ICR mouse brain at 370 kBq/100 ul, iv at 30 mins by gamma-counting analysis; type: ADME, organism-based; details: in vivo, 0.5 h; procedure, shortened: as §2
Stomach [11] = assay: Drug uptake in ICR mouse stomach assessed per organ at 370 kBq/100 ul, iv at 60 mins by gamma-counting analysis; type: ADME, organism-based; details: in vivo, 1 h
Procedure, shortened: (§3)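 Normal male ICR mice (5 weeks, about 20 g) received the ¹⁸F tracer in saline (370 KBq per 100 μL) by tail-vein injection. Groups of n = 5 were killed at 2, 10, 30 and 60 min. Organs were removed, weighed and γ-counted against diluted aliquots of the injectate, giving % dose per gram. Stomach and intestine were expressed per organ. The brain ratio is 2 min/60 min uptake. Values are mean ± SD.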

Kidney [12] = assay: Drug uptake in ICR mouse kidney at 370 kBq/100 ul, iv at 30 mins by gamma-counting analysis; type: ADME, organism-based; details: in vivo, 0.5 h; procedure, shortened: as §2
Blood [13] = assay: Drug uptake in ICR mouse blood at 370 kBq/100 ul, iv at 30 mins by gamma-counting analysis; type: ADME, organism-based; details: in vivo, 0.5 h; procedure, shortened: as §2
Brain [14] = assay: Drug uptake in ICR mouse brain at 370 kBq/100 ul, iv at 60 mins by gamma-counting analysis; type: ADME, organism-based; details: in vivo, 1 h; procedure, shortened: as §2
Heart [15] = assay: Drug uptake in ICR mouse heart at 370 kBq/100 ul, iv at 2 mins by gamma-counting analysis; type: ADME, organism-based; details: in vivo; procedure, shortened: as §2
Heart [16] = assay: Drug uptake in ICR mouse heart at 370 kBq/100 ul, iv at 60 mins by gamma-counting analysis; type: ADME, organism-based; details: in vivo, 1 h; procedure, shortened: as §2
Heart [17] = assay: Drug uptake in ICR mouse heart at 370 kBq/100 ul, iv at 30 mins by gamma-counting analysis; type: ADME, organism-based; details: in vivo, 0.5 h; procedure, shortened: as §2
[18] = Displacement of [125I]-IMPY from amyloid beta (1 to 42) fibrils after 2 hrs by gamma-counting analysis
Procedure, shortened: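 Competition binding with aggregated Aβ1-42 fibrils and [125I]IMPY (60000−100000 cpm/100 μL) in 0.05% BSA (1 mL total); inhibitors 10⁻⁴−10^−8.5 M in ethanol. Incubated 37 °C for 2 h, then GF/B vacuum filtration with PBS (0.02 M, pH 7.4) washes and γ counting. Three repeats; IC50 converted to Ki by Cheng−Prusoff.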

Brain [19] = assay: Drug uptake in ICR mouse brain at 370 kBq/100 ul, iv at 10 mins by gamma-counting analysis; type: ADME, organism-based; details: in vivo; procedure, shortened: as §2
Liver [20] = assay: Drug uptake in ICR mouse liver at 370 kBq/100 ul, iv at 30 mins by gamma-counting analysis; type: ADME, organism-based; details: in vivo, 0.5 h; procedure, shortened: as §2
Spleen [21] = assay: Drug uptake in ICR mouse spleen at 370 kBq/100 ul, iv at 60 mins by gamma-counting analysis; type: ADME, organism-based; details: in vivo, 1 h; procedure, shortened: as §2
Spleen [22] = assay: Drug uptake in ICR mouse spleen at 370 kBq/100 ul, iv at 30 mins by gamma-counting analysis; type: ADME, organism-based; details: in vivo, 0.5 h; procedure, shortened: as §2
Liver [23] = assay: Drug uptake in ICR mouse liver at 370 kBq/100 ul, iv at 10 mins by gamma-counting analysis; type: ADME, organism-based; details: in vivo; procedure, shortened: as §2
Bone [24] = assay: Drug uptake in ICR mouse bone at 370 kBq/100 ul, iv at 30 mins by gamma-counting analysis; type: ADME, organism-based, Bone element; details: in vivo, 0.5 h; procedure, shortened: as §2
Intestine [25] = assay: Drug uptake in ICR mouse intestine assessed per organ at 370 kBq/100 ul, iv at 2 mins by gamma-counting analysis; type: ADME, organism-based; details: in vivo; procedure, shortened: as §1
Kidney [26] = assay: Drug uptake in ICR mouse kidney at 370 kBq/100 ul, iv at 60 mins by gamma-counting analysis; type: ADME, organism-based; details: in vivo, 1 h; procedure, shortened: as §2
Lung [27] = assay: Drug uptake in ICR mouse lung at 370 kBq/100 ul, iv at 2 mins by gamma-counting analysis; type: ADME, organism-based; details: in vivo; procedure, shortened: as §2
Lung [28] = assay: Drug uptake in ICR mouse lung at 370 kBq/100 ul, iv at 30 mins by gamma-counting analysis; type: ADME, organism-based; details: in vivo, 0.5 h; procedure, shortened: as §2
Blood [29] = assay: Drug uptake in ICR mouse blood at 370 kBq/100 ul, iv at 2 mins by gamma-counting analysis; type: ADME, organism-based; details: in vivo; procedure, shortened: as §2
Brain [30] = assay: Drug uptake in wild type C57BL6 mouse brain at 370 KBq/100 ul after 1 hr by autoradiographic analysis; type: ADME, tissue-based; details: in vitro
Procedure, shortened: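 Paraffin brain sections from 12-month-old male control C57BL6 mice were deparaffinized through xylene and graded ethanol, then held in PBS (0.2 M, pH 7.4) for 30 min. They were incubated with the ¹⁸F tracer (370 KBq per 100 μL) for 1 h at room temperature. Sections were washed in 40% EtOH, rinsed with water for 1 min, dried, and exposed to a phosphor plate for 2 h. The same sections were then stained with thioflavin S.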

Spleen [31] = assay: Drug uptake in ICR mouse spleen at 370 kBq/100 ul, iv at 2 mins by gamma-counting analysis; type: ADME, organism-based; details: in vivo; procedure, shortened: as §2
Liver [32] = assay: Drug uptake in ICR mouse liver at 370 kBq/100 ul, iv at 60 mins by gamma-counting analysis; type: ADME, organism-based; details: in vivo, 1 h; procedure, shortened: as §2
Lung [33] = assay: Drug uptake in ICR mouse lung at 370 kBq/100 ul, iv at 60 mins by gamma-counting analysis; type: ADME, organism-based; details: in vivo, 1 h; procedure, shortened: as §2
Blood [34] = assay: Drug uptake in ICR mouse blood at 370 kBq/100 ul, iv at 10 mins by gamma-counting analysis; type: ADME, organism-based; details: in vivo; procedure, shortened: as §2
Bone [35] = assay: Drug uptake in ICR mouse bone at 370 kBq/100 ul, iv at 2 mins by gamma-counting analysis; type: ADME, organism-based, Bone element; details: in vivo; procedure, shortened: as §2
Stomach [36] = assay: Drug uptake in ICR mouse stomach assessed per organ at 370 kBq/100 ul, iv at 10 mins by gamma-counting analysis; type: ADME, organism-based; details: in vivo; procedure, shortened: as §1
Kidney [37] = assay: Drug uptake in ICR mouse kidney at 370 kBq/100 ul, iv at 10 mins by gamma-counting analysis; type: ADME, organism-based; details: in vivo; procedure, shortened: as §2
Intestine [38] = assay: Drug uptake in ICR mouse intestine assessed per organ at 370 kBq/100 ul, iv at 30 mins by gamma-counting analysis; type: ADME, organism-based; details: in vivo, 0.5 h; procedure, shortened: as §1
Intestine [39] = assay: Drug uptake in ICR mouse intestine assessed per organ at 370 kBq/100 ul, iv at 10 mins by gamma-counting analysis; type: ADME, organism-based; details: in vivo; procedure, shortened: as §1
Stomach [40] = assay: Drug uptake in ICR mouse stomach assessed per organ at 370 kBq/100 ul, iv at 2 mins by gamma-counting analysis; type: ADME, organism-based; details: in vivo; procedure, shortened: as §1
Blood [41] = assay: Drug uptake in ICR mouse blood at 370 kBq/100 ul, iv at 60 mins by gamma-counting analysis; type: ADME, organism-based; details: in vivo, 1 h; procedure, shortened: as §2
Bone [42] = assay: Drug uptake in ICR mouse bone at 370 kBq/100 ul, iv at 60 mins by gamma-counting analysis; type: ADME, organism-based, Bone element; details: in vivo, 1 h; procedure, shortened: as §2
Bone [43] = assay: Drug uptake in ICR mouse bone at 370 kBq/100 ul, iv at 10 mins by gamma-counting analysis; type: ADME, organism-based, Bone element; details: in vivo; procedure, shortened: as §2
Kidney [44] = assay: Drug uptake in ICR mouse kidney at 370 kBq/100 ul, iv at 2 mins by gamma-counting analysis; type: ADME, organism-based; details: in vivo; procedure, shortened: as §2
Brain [45] = assay: Ratio of drug uptake in brain at 2 mins to drug uptake in brain at 60 mins in ICR mouse at 370 KBq/100 ul, iv; type: ADME, organism-based; details: in vivo; procedure, shortened: as §3

- Drug uptake (Stomach [1]): 11.46 %ID
- Drug uptake (Intestine [2]): 18.6 %ID
- Drug uptake (Liver [3]): 15.22 % ID/g
- logD at 0.05 h [4]: 2.85
- Drug uptake (Brain [5]): Not Active
- Drug uptake (Brain [6]): 2.23 % ID/g
- Drug uptake (Heart [7]): 2.16 % ID/g
- Drug uptake (Lung [8]): 3.36 % ID/g
- Drug uptake (Spleen [9]): 2.05 % ID/g
- Drug uptake (Brain [10]): 1.31 % ID/g
- Drug uptake (Stomach [11]): 8.78 %ID
- Drug uptake (Kidney [12]): 3.12 % ID/g
- Drug uptake (Blood [13]): 3.49 % ID/g
- Drug uptake (Brain [14]): 1.26 % ID/g
- Drug uptake (Heart [15]): 3.53 % ID/g
- Drug uptake (Heart [16]): 1.85 % ID/g
- Drug uptake (Heart [17]): 1.96 % ID/g
- Ki [18]: 9.3 nM
- Drug uptake (Brain [19]): 1.63 % ID/g
- Drug uptake (Liver [20]): 8.16 % ID/g
- Drug uptake (Spleen [21]): 1.49 % ID/g
- Drug uptake (Spleen [22]): 1.74 % ID/g
- Drug uptake (Liver [23]): 9.38 % ID/g
- Drug uptake (Bone [24]): 1.33 % ID/g
- Drug uptake (Intestine [25]): 5.69 %ID
- Drug uptake (Kidney [26]): 2.66 % ID/g
- Drug uptake (Lung [27]): 5.53 % ID/g
- Drug uptake (Lung [28]): 3.11 % ID/g
- Drug uptake (Blood [29]): 6.92 % ID/g
- Drug uptake (Brain [30]): Not Active
- Drug uptake (Spleen [31]): 2.68 % ID/g
- Drug uptake (Liver [32]): 4.12 % ID/g
- Drug uptake (Lung [33]): 1.93 % ID/g
- Drug uptake (Blood [34]): 4.25 % ID/g
- Drug uptake (Bone [35]): 1.19 % ID/g
- Drug uptake (Stomach [36]): 9.44 %ID
- Drug uptake (Kidney [37]): 4.04 % ID/g
- Drug uptake (Intestine [38]): 21.68 %ID
- Drug uptake (Intestine [39]): 10.06 %ID
- Drug uptake (Stomach [40]): 2.96 %ID
- Drug uptake (Blood [41]): 2.94 % ID/g
- Drug uptake (Bone [42]): 1.42 % ID/g
- Drug uptake (Bone [43]): 0.86 % ID/g
- Drug uptake (Kidney [44]): 6.02 % ID/g
- Ratio (Brain [45]): 1.77
SMILES: CNc1ccc(-c2nc3ccc(OCCOCCOCC[18F])cc3s2)cn1
